{"source": "ChEMBL document CHEMBL5705898", "about": "(Proc Natl Acad Sci U S A, 2014)", "key": {"Homo sapiens [1]": {"organism": "Homo sapiens", "assay": "Inhibition of GABA-gated Cl- channel (unknown origin) at 10 uM relative to control"}, "[2]": {"molecular_target": "Androgen receptor (Homo sapiens) (UniProt P10275)", "sequence (P10275 whole entry)": "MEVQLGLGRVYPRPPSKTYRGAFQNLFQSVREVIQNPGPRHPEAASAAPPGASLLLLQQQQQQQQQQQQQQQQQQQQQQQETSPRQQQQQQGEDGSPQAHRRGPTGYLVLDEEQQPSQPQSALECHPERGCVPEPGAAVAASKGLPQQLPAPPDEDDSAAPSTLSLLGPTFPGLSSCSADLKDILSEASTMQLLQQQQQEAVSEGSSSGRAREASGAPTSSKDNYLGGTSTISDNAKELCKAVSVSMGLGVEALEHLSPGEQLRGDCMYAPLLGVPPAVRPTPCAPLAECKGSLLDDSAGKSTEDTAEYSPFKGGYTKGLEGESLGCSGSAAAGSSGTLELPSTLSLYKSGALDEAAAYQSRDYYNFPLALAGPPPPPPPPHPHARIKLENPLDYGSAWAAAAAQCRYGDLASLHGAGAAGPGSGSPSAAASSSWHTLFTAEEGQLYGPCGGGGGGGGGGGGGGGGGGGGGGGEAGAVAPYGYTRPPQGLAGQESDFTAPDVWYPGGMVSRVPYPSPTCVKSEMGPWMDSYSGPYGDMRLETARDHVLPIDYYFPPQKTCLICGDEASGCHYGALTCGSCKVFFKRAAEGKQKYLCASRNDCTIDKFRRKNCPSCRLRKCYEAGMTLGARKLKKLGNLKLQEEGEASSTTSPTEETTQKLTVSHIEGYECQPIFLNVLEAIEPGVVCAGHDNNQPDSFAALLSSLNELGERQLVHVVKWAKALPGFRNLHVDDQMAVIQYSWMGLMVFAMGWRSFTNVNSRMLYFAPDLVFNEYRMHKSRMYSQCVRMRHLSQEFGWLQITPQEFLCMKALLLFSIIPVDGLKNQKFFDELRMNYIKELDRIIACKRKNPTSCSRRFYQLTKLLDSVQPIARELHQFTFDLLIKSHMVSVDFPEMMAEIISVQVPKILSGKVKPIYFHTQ", "assay": "Inhibition of human AR at 10 uM relative to control"}, "Homo sapiens [3]": {"organism": "Homo sapiens", "assay": "Inhibition of human UT at 10 uM relative to control"}, "Caspase-3 (Homo sapiens)": {"molecular_target": "Caspase-3 (Homo sapiens) (UniProt P42574)", "assay": "Inhibition of human caspase-3 at 10 uM relative to control"}, "[4]": {"assay": "Inhibition of Ca2+ channel L, diltiazem site (unknown origin)", "set-up": "species or system Homo sapiens"}, "[5]": {"molecular_target": "Adenosine receptor A2b (Homo sapiens) (UniProt P29275)", "sequence (P29275 whole entry)": "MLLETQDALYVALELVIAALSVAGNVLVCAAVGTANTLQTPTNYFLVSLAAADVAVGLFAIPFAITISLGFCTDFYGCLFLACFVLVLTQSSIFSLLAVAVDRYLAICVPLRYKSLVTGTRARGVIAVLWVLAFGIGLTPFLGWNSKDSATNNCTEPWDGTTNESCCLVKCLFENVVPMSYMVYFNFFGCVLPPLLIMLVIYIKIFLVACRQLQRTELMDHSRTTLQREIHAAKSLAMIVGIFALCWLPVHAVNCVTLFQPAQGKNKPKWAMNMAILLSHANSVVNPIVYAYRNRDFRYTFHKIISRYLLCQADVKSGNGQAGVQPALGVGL", "assay": "Inhibition of human A2B receptor at 10 uM relative to control"}, "[6]": {"molecular_target": "Melanocortin receptor 4 (Homo sapiens) (UniProt P32245)", "assay": "Inhibition of human MC4 at 10 uM relative to control"}, "[7]": {"molecular_target": "Apelin receptor (Homo sapiens) (UniProt P35414)", "assay": "Inhibition of human APJ at 10 uM relative to control"}, "[8]": {"assay": "Permeability of compound in MDCKII-LE cells", "type": "ADME, cell-based, Canis lupus familiaris", "conditions": "dog, MDCK; read-out: permeability"}, "Homo sapiens [9]": {"organism": "Homo sapiens", "assay": "Inhibition of strychnine-insensitive glycine receptor (unknown origin) at 10 uM relative to control"}, "[10]": {"molecular_target": "D(3) dopamine receptor (Homo sapiens) (UniProt P35462)", "assay": "Inhibition of human D3 receptor at 10 uM relative to control"}, "[11]": {"molecular_target": "Muscarinic acetylcholine receptor M2 (Homo sapiens) (UniProt P08172)", "assay": "Inhibition of human M2 receptor at 10 uM relative to control"}, "U2OS": {"tested_on": "U2OS", "assay": "Cytotoxicity against human U2OS cells assessed as reduction in cell viability at <50 uM by alamar blue assay", "type": "toxicity, cell-based"}, "Homo sapiens [12]": {"organism": "Homo sapiens", "assay": "Inhibition of Ca2+ channel L, verapamil site (unknown origin) at 10 uM relative to control"}, "[13]": {"molecular_target": "Vasoactive intestinal polypeptide receptor 1 (Homo sapiens) (UniProt P32241)", "assay": "Inhibition of human VPAC1 at 10 uM relative to control"}, "[14]": {"molecular_target": "Histone-lysine N-methyltransferase SETD7 (Homo sapiens) (UniProt Q8WTS6)", "conditions": "HEK293, dose 10.0 µM"}, "[15]": {"molecular_target": "Sodium-dependent noradrenaline transporter (Homo sapiens) (UniProt P23975)", "assay": "Inhibition of human norepinephrine transporter at 10 uM relative to control"}, "[16]": {"molecular_target": "Bombesin receptor subtype-3 (Homo sapiens, UniProt P32247)", "assay": "Inhibition of human BB3 receptor"}, "[17]": {"molecular_target": "Type-1 angiotensin II receptor (Homo sapiens) (UniProt P30556)", "sequence (P30556 whole entry)": "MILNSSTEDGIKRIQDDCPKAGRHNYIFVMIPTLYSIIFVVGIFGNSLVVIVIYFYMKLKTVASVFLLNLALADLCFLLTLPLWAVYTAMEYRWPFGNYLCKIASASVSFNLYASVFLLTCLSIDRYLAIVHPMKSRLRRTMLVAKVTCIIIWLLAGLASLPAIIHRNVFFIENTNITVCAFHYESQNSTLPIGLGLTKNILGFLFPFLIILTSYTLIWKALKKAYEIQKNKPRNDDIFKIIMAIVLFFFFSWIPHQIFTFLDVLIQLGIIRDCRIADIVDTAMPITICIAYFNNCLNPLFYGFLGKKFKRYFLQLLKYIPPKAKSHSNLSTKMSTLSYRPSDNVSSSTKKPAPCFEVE", "assay": "Inhibition of human AT1 receptor at 10 uM relative to control"}, "[18]": {"assay": "Inhibition of SETD7 V274E mutant (unknown origin) using biotinylated H3 (1-25) peptide as substrate incubated for 1 hrs in presence of 3H-SAM by radioactivity based assay", "set-up": "species or system Homo sapiens", "method_in_brief": "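Scintillation proximity assay on recombinant E. coli-expressed human SETD7(1–366) mutant forms. Read-out was incorporation of the ³H-methyl group from ³H-SAM into histone H3(1–25) peptide, with 2 µM SAM, 2 µM H3(1–25) and 2 nM enzyme. IC50 is given as the mean ± SD of triplicate runs.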"}, "[19]": {"molecular_target": "Alpha-2C adrenergic receptor (Homo sapiens) (UniProt P18825)", "assay": "Inhibition of human alpha 2C receptor at 10 uM relative to control"}, "[20]": {"molecular_target": "D(2) dopamine receptor (Homo sapiens) (UniProt P14416)", "assay": "Inhibition of human D2S receptor at 10 uM relative to control"}, "[21]": {"molecular_target": "Histamine H4 receptor (Homo sapiens) (UniProt Q9H3N8)", "sequence (Q9H3N8 whole entry)": "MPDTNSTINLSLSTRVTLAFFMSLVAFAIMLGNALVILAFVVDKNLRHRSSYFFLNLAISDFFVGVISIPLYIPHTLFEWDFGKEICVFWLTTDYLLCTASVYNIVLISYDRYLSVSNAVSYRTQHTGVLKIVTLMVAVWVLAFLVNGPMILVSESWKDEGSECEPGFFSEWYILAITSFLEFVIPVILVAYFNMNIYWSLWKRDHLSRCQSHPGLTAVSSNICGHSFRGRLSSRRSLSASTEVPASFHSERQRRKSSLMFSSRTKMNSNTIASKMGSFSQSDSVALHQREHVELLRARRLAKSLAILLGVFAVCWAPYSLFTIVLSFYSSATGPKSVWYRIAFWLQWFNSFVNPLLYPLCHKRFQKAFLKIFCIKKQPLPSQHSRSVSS", "assay": "Inhibition of human H4 receptor at 10 uM relative to control"}, "[22]": {"molecular_target": "Estrogen receptor (Homo sapiens) (UniProt P03372)", "assay": "Inhibition of human ERalpha at 10 uM relative to control"}, "[23]": {"molecular_target": "B2 bradykinin receptor (Homo sapiens) (UniProt P30411)", "sequence (P30411 whole entry)": "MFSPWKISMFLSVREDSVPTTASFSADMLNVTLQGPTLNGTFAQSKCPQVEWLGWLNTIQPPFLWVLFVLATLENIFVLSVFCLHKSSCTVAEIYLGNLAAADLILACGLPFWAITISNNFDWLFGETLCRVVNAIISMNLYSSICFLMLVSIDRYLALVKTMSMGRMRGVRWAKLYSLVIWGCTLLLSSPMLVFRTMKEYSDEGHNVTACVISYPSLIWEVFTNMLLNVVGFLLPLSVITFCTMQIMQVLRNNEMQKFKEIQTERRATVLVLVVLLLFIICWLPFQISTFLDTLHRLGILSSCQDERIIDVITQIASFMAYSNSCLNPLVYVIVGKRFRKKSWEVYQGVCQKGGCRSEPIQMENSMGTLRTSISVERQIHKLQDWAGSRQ", "assay": "Inhibition of human B2 receptor at 10 uM relative to control"}, "[24]": {"molecular_target": "Tyrosine-protein kinase Fyn (Homo sapiens) (UniProt P06241)", "assay": "Inhibition of human Fyn kinase at 10 uM relative to control"}, "[25]": {"molecular_target": "Somatostatin receptor type 4 (Homo sapiens) (UniProt P31391)", "assay": "Inhibition of human sst4 at 10 uM relative to control"}, "[26]": {"molecular_target": "Histamine H2 receptor (Homo sapiens) (UniProt P25021)", "assay": "Inhibition of human H2 receptor at 10 uM relative to control"}, "[27]": {"molecular_target": "Muscarinic acetylcholine receptor M3 (Homo sapiens) (UniProt P20309)", "sequence (P20309 whole entry, looked up)": "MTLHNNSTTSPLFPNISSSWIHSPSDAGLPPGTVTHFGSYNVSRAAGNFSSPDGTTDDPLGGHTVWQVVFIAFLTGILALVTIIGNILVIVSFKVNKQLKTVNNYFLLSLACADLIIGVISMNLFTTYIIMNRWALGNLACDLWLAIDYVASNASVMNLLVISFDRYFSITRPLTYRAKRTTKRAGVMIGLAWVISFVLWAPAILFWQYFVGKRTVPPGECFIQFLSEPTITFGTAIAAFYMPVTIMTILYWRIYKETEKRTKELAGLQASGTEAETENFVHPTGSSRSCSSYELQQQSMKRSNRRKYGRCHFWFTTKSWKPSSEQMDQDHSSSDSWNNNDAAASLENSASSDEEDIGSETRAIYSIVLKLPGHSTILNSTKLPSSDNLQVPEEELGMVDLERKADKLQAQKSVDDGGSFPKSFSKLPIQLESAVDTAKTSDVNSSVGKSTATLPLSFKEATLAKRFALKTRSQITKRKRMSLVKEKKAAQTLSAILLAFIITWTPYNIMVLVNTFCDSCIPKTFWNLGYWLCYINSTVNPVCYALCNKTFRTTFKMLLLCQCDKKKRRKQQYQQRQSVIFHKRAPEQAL", "assay": "Inhibition of human M3 receptor at 10 uM relative to control"}, "Homo sapiens [28]": {"organism": "Homo sapiens", "assay": "Inhibition of Na+/K+ ATPase (unknown origin) at 10 uM relative to control"}, "[29]": {"molecular_target": "Cholecystokinin receptor type A (Homo sapiens) (UniProt P32238)", "sequence (P32238 whole entry)": "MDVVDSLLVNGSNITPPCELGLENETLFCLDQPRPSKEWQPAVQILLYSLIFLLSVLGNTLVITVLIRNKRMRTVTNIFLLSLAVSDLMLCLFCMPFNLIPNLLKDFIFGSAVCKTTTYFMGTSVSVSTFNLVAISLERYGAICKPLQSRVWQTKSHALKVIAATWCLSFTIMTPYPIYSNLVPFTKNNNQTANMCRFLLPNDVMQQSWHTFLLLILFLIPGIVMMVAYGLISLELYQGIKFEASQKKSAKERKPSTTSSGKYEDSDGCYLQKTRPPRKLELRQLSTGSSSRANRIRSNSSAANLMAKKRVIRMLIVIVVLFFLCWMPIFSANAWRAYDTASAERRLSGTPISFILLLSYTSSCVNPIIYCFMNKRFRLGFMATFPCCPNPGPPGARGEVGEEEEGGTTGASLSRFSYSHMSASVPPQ", "assay": "Inhibition of human CCK1 receptor at 10 uM relative to control"}, "[30]": {"molecular_target": "Prostacyclin receptor (Homo sapiens) (UniProt P43119)", "sequence (P43119 whole entry)": "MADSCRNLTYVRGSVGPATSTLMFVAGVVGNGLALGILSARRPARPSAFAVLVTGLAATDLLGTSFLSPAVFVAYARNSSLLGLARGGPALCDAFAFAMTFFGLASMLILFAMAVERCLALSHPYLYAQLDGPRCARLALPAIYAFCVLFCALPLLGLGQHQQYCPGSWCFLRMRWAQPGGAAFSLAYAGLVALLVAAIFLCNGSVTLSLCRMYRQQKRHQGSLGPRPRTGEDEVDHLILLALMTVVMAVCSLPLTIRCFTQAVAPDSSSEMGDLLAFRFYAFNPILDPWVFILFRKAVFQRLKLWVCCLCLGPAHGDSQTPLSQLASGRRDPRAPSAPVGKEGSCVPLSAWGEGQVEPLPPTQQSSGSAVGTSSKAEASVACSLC", "assay": "Inhibition of human IP (PGI2) receptor at 10 uM relative to control"}, "HFF": {"tested_on": "HFF", "assay": "Cytotoxicity against HFF cells assessed as reduction in cell viability at <50 uM by alamar blue assay", "type": "toxicity, cell-based", "conditions": "human"}, "[31]": {"molecular_target": "5-hydroxytryptamine receptor 7 (Homo sapiens) (UniProt P34969)", "sequence (P34969 whole entry)": "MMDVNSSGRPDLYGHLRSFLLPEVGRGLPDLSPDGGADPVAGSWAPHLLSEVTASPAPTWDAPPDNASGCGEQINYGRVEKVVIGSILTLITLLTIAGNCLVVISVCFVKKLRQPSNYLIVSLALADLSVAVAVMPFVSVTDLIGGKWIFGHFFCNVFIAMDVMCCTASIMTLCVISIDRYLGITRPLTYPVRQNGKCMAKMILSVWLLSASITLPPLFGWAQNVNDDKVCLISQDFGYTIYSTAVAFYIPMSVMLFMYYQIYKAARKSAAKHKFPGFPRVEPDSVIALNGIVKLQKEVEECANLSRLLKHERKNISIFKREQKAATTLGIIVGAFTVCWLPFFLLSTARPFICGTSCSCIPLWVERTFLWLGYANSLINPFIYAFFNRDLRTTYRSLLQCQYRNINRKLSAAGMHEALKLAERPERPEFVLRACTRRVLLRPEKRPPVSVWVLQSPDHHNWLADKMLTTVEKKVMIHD", "assay": "Inhibition of human 5-HT7 receptor at 10 uM relative to control"}, "[32]": {"molecular_target": "Substance-P receptor (Homo sapiens) (UniProt P25103)", "assay": "Inhibition of human NK1 receptor at 10 uM relative to control"}, "[33]": {"molecular_target": "Adenosine receptor A3 (Homo sapiens) (UniProt P0DMS8)", "sequence (P0DMS8 whole entry)": "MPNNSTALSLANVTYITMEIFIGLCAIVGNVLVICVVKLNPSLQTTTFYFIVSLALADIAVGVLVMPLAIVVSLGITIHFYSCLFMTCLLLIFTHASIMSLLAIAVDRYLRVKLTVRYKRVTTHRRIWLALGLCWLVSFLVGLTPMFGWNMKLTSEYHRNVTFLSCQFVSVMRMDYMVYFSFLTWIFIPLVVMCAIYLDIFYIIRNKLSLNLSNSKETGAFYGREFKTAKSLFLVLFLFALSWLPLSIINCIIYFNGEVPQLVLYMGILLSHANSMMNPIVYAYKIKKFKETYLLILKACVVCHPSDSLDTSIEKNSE", "assay": "Inhibition of human A3 receptor at 10 uM relative to control"}, "[34]": {"molecular_target": "Melanin-concentrating hormone receptor 1 (Homo sapiens) (UniProt Q99705)", "assay": "Inhibition of human MCH1 receptor at 10 uM relative to control"}, "[35]": {"molecular_target": "Glucagon receptor (Homo sapiens) (UniProt P47871)", "assay": "Inhibition of human Glucagon receptor at 10 uM relative to control"}, "[36]": {"molecular_target": "Histamine H1 receptor (Homo sapiens) (UniProt P35367)", "assay": "Inhibition of human H1 receptor at 10 uM relative to control"}, "[37]": {"molecular_target": "Vasopressin V2 receptor (Homo sapiens) (UniProt P30518)", "sequence (P30518 whole entry)": "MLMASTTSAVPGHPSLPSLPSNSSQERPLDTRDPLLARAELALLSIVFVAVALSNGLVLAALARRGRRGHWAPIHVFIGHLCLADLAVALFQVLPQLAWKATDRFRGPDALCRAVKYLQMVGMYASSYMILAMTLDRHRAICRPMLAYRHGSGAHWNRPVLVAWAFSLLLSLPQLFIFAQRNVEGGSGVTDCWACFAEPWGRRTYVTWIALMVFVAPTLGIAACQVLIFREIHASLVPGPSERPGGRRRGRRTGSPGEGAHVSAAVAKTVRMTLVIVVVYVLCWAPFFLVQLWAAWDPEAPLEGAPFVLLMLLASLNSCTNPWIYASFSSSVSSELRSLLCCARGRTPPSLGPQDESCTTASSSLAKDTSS", "assay": "Inhibition of human V2 receptor at 10 uM relative to control"}, "[38]": {"molecular_target": "Neuropeptide Y receptor type 1 (Homo sapiens) (UniProt P25929)", "assay": "Inhibition of human Y1 receptor at 10 uM relative to control"}, "[39]": {"molecular_target": "Muscarinic acetylcholine receptor M1 (Homo sapiens) (UniProt P11229)", "assay": "Inhibition of human M1 receptor at 10 uM relative to control"}, "[40]": {"assay": "Stability of compound in cell media by MS-LC analysis", "type": "physicochemical"}, "MDA-MB-231": {"tested_on": "MDA-MB-231", "assay": "Cytotoxicity against human MDA-MB-231 cells assessed as reduction in cell viability at <50 uM by alamar blue assay", "type": "toxicity, cell-based", "conditions": "mda-mb-231, 50 µM"}, "[41]": {"molecular_target": "Tyrosine-protein kinase Lyn (Homo sapiens) (UniProt P07948)", "assay": "Inhibition of human Lyn A kinase at 10 uM relative to control"}}, "note": "pIC50: −log10 of the molar value.", "data": [{"compound": "O=C([C@@H](Cc1cccc(C(F)(F)F)c1)NS(=O)(=O)c1cc(F)c2c(c1)CCNC2)N1CCCC1", "values": [{"measurement": "inhibition", "setting": "Homo sapiens [1]", "value": 28, "unit": "%"}, {"measurement": "inhibition", "setting": "[2]", "value": 1, "unit": "%"}, {"measurement": "inhibition", "setting": "Homo sapiens [3]", "value": 38, "unit": "%"}, {"measurement": "inhibition", "setting": "Caspase-3 (Homo sapiens)", "value": 2, "unit": "%"}, {"measurement": "pIC50", "setting": "[4]", "value": 4.85}, {"measurement": "inhibition", "setting": "[5]", "value": -3, "unit": "%"}, {"measurement": "inhibition", "setting": "[6]", "value": 15, "unit": "%"}, {"measurement": "inhibition", "setting": "[7]", "value": -5, "unit": "%"}, {"measurement": "Papp", "setting": "[8]", "value": 6.48, "unit": "×10⁻⁶ cm/s"}, {"measurement": "inhibition", "setting": "Homo sapiens [9]", "value": -1, "unit": "%"}, {"measurement": "inhibition", "setting": "[10]", "value": 43, "unit": "%"}, {"measurement": "inhibition", "setting": "[11]", "value": 3, "unit": "%"}, {"measurement": "Activity", "setting": "U2OS", "value": "Non-Toxic"}, {"measurement": "inhibition", "setting": "Homo sapiens [12]", "value": 18, "unit": "%"}, {"measurement": "inhibition", "setting": "[13]", "value": -8, "unit": "%"}, {"measurement": "deltaT", "setting": "[14]", "value": 4, "unit": "°C"}, {"measurement": "inhibition", "setting": "[15]", "value": 10, "unit": "%"}, {"measurement": "pIC50", "setting": "[16]", "value": 5.09}, {"measurement": "inhibition", "setting": "[17]", "value": 15, "unit": "%"}, {"measurement": "pIC50", "setting": "[18]", "value": 4.97}, {"measurement": "inhibition", "setting": "[19]", "value": 10, "unit": "%"}, {"measurement": "inhibition", "setting": "[20]", "value": 39, "unit": "%"}, {"measurement": "inhibition", "setting": "[21]", "value": -2, "unit": "%"}, {"measurement": "inhibition", "setting": "[22]", "value": -5, "unit": "%"}, {"measurement": "inhibition", "setting": "[23]", "value": 0, "unit": "%"}, {"measurement": "inhibition", "setting": "[24]", "value": 1, "unit": "%"}, {"measurement": "inhibition", "setting": "[25]", "value": 27, "unit": "%"}, {"measurement": "inhibition", "setting": "[26]", "value": 0, "unit": "%"}, {"measurement": "inhibition", "setting": "[27]", "value": 37, "unit": "%"}, {"measurement": "inhibition", "setting": "Homo sapiens [28]", "value": 5, "unit": "%"}, {"measurement": "inhibition", "setting": "[29]", "value": 8, "unit": "%"}, {"measurement": "inhibition", "setting": "[30]", "value": -7, "unit": "%"}, {"measurement": "Activity", "setting": "HFF", "value": "Non-Toxic"}, {"measurement": "inhibition", "setting": "[31]", "value": 41, "unit": "%"}, {"measurement": "inhibition", "setting": "[32]", "value": 43, "unit": "%"}, {"measurement": "inhibition", "setting": "[33]", "value": 12, "unit": "%"}, {"measurement": "inhibition", "setting": "[34]", "value": -1, "unit": "%"}, {"measurement": "inhibition", "setting": "[35]", "value": 1, "unit": "%"}, {"measurement": "inhibition", "setting": "[36]", "value": 10, "unit": "%"}, {"measurement": "inhibition", "setting": "[37]", "value": 11, "unit": "%"}, {"measurement": "inhibition", "setting": "[38]", "value": -8, "unit": "%"}, {"measurement": "inhibition", "setting": "[39]", "value": 16, "unit": "%"}, {"measurement": "Stability", "setting": "[40]", "value": "Stable"}, {"measurement": "Activity", "setting": "MDA-MB-231", "value": "Non-Toxic"}, {"measurement": "inhibition", "setting": "[41]", "value": 14, "unit": "%"}]}]}
